TRPC4 potent: positive allosteric modulators of TRPC4, primary screen, cell-based, mouse TRPC4beta, HEK293 mu-opioid, Fluo-4 calcium; Short transient receptor potential channel 4 (Mus musculus), Q9QUQ5; DAMGO EC20, Fluo-4 Ca2+ flux; hits give high values; B-score at 10 µM; hit rate 0.42% among 310,000;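 active = B-score of calcium response area above 5 SD of library B-scores, with initial fluorescence ratio within 5 SD of library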;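 note: B-score of integrated fluorescence ratio over time as area under calcium response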
Target sequence (Q9QUQ5 whole entry, looked up): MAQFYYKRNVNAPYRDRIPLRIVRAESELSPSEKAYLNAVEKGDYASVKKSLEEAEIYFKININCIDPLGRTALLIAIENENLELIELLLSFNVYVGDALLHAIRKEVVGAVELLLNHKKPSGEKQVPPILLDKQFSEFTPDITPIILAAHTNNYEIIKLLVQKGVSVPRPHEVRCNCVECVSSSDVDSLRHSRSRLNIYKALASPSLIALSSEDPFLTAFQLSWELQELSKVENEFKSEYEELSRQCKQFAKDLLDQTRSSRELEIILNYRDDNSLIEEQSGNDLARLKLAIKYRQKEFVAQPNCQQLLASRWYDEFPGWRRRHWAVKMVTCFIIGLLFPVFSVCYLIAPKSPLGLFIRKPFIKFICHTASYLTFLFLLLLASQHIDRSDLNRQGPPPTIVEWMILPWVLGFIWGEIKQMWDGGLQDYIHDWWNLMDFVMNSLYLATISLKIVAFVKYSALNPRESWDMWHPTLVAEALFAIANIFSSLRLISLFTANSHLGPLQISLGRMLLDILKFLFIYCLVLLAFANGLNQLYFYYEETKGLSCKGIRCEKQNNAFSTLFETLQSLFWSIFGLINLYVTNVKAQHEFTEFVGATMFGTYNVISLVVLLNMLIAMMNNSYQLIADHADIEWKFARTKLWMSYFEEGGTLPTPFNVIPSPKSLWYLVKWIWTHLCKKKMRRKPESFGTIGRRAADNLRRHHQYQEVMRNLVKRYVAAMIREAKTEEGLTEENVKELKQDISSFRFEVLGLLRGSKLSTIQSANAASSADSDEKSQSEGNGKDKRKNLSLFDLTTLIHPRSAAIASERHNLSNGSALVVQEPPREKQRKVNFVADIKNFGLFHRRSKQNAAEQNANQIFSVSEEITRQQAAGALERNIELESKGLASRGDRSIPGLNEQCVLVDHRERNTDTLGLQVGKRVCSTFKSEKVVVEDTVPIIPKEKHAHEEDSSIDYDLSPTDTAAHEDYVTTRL
TRPC4 act: activators of mouse TRPC4 channel, primary screen, Fluo4 calcium, HEK293 TRPC4beta/mu-opioid cells; Fluo4 calcium fluorescence; hits give high values; B-score at 10 µM; Short transient receptor potential channel 4 (Mus musculus), Q9QUQ5; hit rate 0.49% among 310,000;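 active = B-score above 5 SD of library B-scores, and initial fluorescence ratio not above library mean plus 5 SD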;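 note: positive B-score marks a calcium rise read as TRPC4 activation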
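Incubation: 45 min room-temperature Fluo4 loading, 110 s read / System: HEK293 cells stably co-expressing mouse TRPC4beta and mu-opioid receptor / Signal: Fluo4 fluorescence, kinetic / Control set: buffer (low) and maximal DAMGO (high) / Measure: integrated baseline-normalised fluorescence ratio, converted to per-well B score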
TRPC6 act: mouse TRPC6 channel activators, primary screen, cell-based, HEK293, membrane potential dye | Short transient receptor potential channel 6 (Mus musculus), Q61143 | HEK293-TRPC6 membrane potential dye fluorescence; hits give high values | B-score at 10 µM | hit rate 0.13% among 310,000;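 active = B-score of the integrated fluorescence ratio above library mean plus 3 SD, and starting fluorescence ratio within library mean plus 5 SD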;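 note: higher score means more depolarization so channel activation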
Kir21 inh: inhibitors of mouse Kir2.1 inward-rectifier potassium channel | HEK293-Kir2.1, FluxOR thallium flux fluorescence; hits give low values | hit rate 0.85% among 310,000 | B-score at 10 µM | Inward rectifier potassium channel 2 (Mus musculus), P35561;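 active = fluorescence ratio B-score at or below minus 3 SD of library scores, with starting-brightness B-score within 2 SD, cut at about -4.2 in these data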;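 note: channel flux triggered by added potassium and thallium sulfate stimulus; B-score of peak minus minimum fluorescence over baseline after thallium stimulus; more negative B-score means stronger Kir2.1 block with less thallium influx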
TRPC4 block: inhibitors of mouse TRPC4 channel, primary screen, Fluo4 calcium, HEK293 TRPC4beta/mu-opioid cells | hit rate 0.39% among 300,000 | DAMGO-evoked Fluo4 calcium flux; hits give low values | Short transient receptor potential channel 4 (Mus musculus), Q9QUQ5 | B-score at 10 µM;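 active = B-score over 3 SD under the library average, no early fluorescence shift, positive overall ratio signal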
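test system = HEK293 cells with stable TRPC4beta plus mu-opioid receptor expression | detection = Fluo4 Ca2+ flux fluorescence | read-out = integrated fluorescence ratio relative to baseline, converted to per-well B score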
TRPC6 inhibitor: mouse TRPC6 channel inhibitors, primary screen, cell-based, HEK293, membrane potential dye | B-score at 10 µM | Short transient receptor potential channel 6 (Mus musculus), Q61143 | hit rate 1.1% among 310,000 | ACh-evoked depolarization; hits give low values;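 active = B-score under library mean minus 3 SD, initial fluorescence not abnormally high, positive integrated signal ratio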;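 note: B-score derived from integrated fluorescence ratio over the kinetic read; more negative B-score means stronger inhibition of depolarization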
TRPC4 spec 2: second selectivity test of TRPC6 inhibitors: effect on mouse TRPC4. shares compounds with TRPC6 inhibitor. HEK293 TRPC4/MOR, membrane potential dye fluorescence; channel activated by saturating DAMGO dose. inhibition, % at 10 µM. hit rate 42% among 920. AID 2776;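 active = compounds whose fluorescence signal differed from control wells by over 3 SD, either direction, in both duplicate plates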
TRPC4 spec: mouse TRPC4 modulation by TRPC6 hits, confirmation, selectivity assay for TRPC6 inhibitor project, cell-based, HEK293 TRPC4/mu-opioid, membrane potential dye. AID 2777, 2010. activity change, negative = inhibition, % at 10 µM. shares compounds with TRPC6 inhibitor. hit rate 61% among 920. membrane potential fluorescence;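 active = rise or fall in signal beyond 3 SD of buffer-only wells in both replicate plates, either sign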;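 note: integrated kinetic ratio of fluorescence range over baseline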
HEK293 MPD ctr 2-1: nonspecific membrane potential effects, parental HEK293, confirmation, counter-screen for TRPC6 inhibitor project, cell-based, second counter screen. parental HEK293 membrane potential dye fluorescence; maximal acetylcholine challenge after compound addition. hit rate 31% among 920. shares compounds with TRPC6 inhibitor. signal change vs control, % at 10 µM. AID 2779, 2010;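 active = membrane potential signal moving either way by over 3 SD of the maximum-effect control, in both duplicate plates, meaning non-specific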
HEK293 MPD ctr-1: membrane potential modulation in parental HEK293, confirmation, counter-screen for TRPC6 inhibitor project, cell-based; shares compounds with TRPC6 inhibitor; parental HEK293 membrane potential dye fluorescence; membrane potential signal change, % at 10 µM; hit rate 60% among 920; AID 2780, 2010;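 active = membrane potential signal shifting up or down by more than 3 SD of buffer-only wells, on both duplicate plates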
HEK293 MPD ctr-2: parental HEK293 membrane potential modulation, confirmation, counter-screen for TRPC6 modulator project, cell-based; membrane potential dye fluorescence; membrane potential signal change, % at 10 µM; AID 488924, 2010; hit rate 51% among 2,400; shares compounds with TRPC6 inhibitor;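 active = membrane potential signal moves up or down beyond 5 SD from buffer-only wells, on both duplicate plates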
HEK293 MPD ctr 2-2: second counter-screen for TRPC6 modulators: effect in parental HEK293 cells; inhibition, % at 10 µM; membrane potential dye fluorescence; after compound, maximal acetylcholine stimulation; shares compounds with TRPC6 inhibitor; hit rate 14% among 2,400;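 active = membrane potential signal drops by more than 5 SD from the mean control signal, in both duplicate plates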;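 note: plate controls were acetylcholine ECmax control wells for no effect and buffer only wells for full effect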
TRPC4 ctr mod: TRPC4 modulation by TRPC6 hit compounds, confirmation, selectivity assay for TRPC6 modulator project, cell-based, HEK293 TRPC4/mu-opioid, membrane potential dye, mouse. shares compounds with TRPC6 inhibitor. membrane potential fluorescence. percent change from control (negative = decrease, positive = increase), % at 10 µM. hit rate 69% among 2,400. AID 488927, 2010;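 active = membrane potential signal moved up or down beyond 5 SD of buffer control wells, in both duplicate plates, actives on both sides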;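 note: plate controls were assay buffer wells for no effect and DAMGO maximal-effect wells for full effect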
TRPC4/MOR inh 2: second check of whether TRPC6 modulators also affect mouse TRPC4 | shares compounds with TRPC6 inhibitor | HEK293 TRPC4/mu-opioid, membrane potential dye fluorescence; stimulated with maximal-effect DAMGO | inhibition, % at 10 µM | hit rate 55% among 2,400 | AID 488928;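 active = drop in membrane potential signal beyond 5 SD of the control wells in both duplicate plates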;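 note: TRPC4 counter screen for TRPC6 hits run under conditions tuned for TRPC6 not TRPC4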
TRPC6 inh conf: mouse TRPC6 channel inhibitors, confirmation, HEK293 cells, membrane potential dye, duplicate; shares compounds with TRPC6 inhibitor; ACh-evoked depolarization; inhibition, % at 10 µM; hit rate 43% among 3,300;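 active = fluorescence ratio falls more than 5 SD below the full-stimulation control mean, in both duplicate runs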;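 note: integrated fluorescence ratio of peak minus minimum over baseline after agonist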
TRPC6 act confirm: mouse TRPC6 channel activators, confirmation, HEK293 cells, membrane potential dye, duplicate | shares compounds with TRPC6 inhibitor | HEK293-TRPC6 membrane potential dye fluorescence, FDSS | activation, % at 10 µM | hit rate 11% among 2,800 | AID 488961, 2010;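 active = ratio signal rise beyond 5 SD above unstimulated control wells' mean, seen in both duplicate runs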;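 note: plate controls were buffer EC0 wells for no effect and acetylcholine ECmax response for full effect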
The depositor's hits bear a star; i = inactive; x = not tested or not shown. Only some compounds are listed: those with a hit (about 3% of all), similar ones and a draw of the others.

SMILES	TRPC4 potent	TRPC4 act	TRPC6 act	Kir21 inh	TRPC4 block	TRPC6 inhibitor	HEK293 MPD ctr-2	HEK293 MPD ctr 2-2	TRPC4 ctr mod	TRPC4/MOR inh 2	TRPC6 inh conf	TRPC6 act confirm	others
Cc1cccc2nc(-c3cccnc3)c(Nc3ccccc3)n12	i	i	i	-1.2	i	i	x	x	x	x	x	x
Cc1ccsc1CN(C)Cc1nc(C2CC2)no1	i	i	i	-0.38	i	i	x	x	x	x	x	x
COc1ccc(C(C(=O)NCc2ccccc2)N(C(=O)c2snc(C(N)=O)c2N)c2ccccc2OC)cc1 (stereo not drawn)	i	i	i	1.7	i	i	x	x	x	x	x	x
OCCn1c(-c2ccc(F)cc2)csc1=Nc1ccccc1	i	i	i	-0.01	i	-7.5*	120%*	i	12%*	31%*	74%*	x
CCOC(=O)C1(CCOC)CCN(C(=O)c2ccc(CSC)o2)CC1	i	i	i	0.96	i	i	x	x	x	x	x	x
CN(C)CC#CCC(O)(c1ccccc1)C1CCCCC1 (stereo not drawn)	i	i	i	-0.49	i	-6.5*	i	105%*	20%*	36%*	78%*	i
CCOC(=O)c1ccc2ncc(C(=O)OCC)c(NCCN(C)C)c2c1	i	i	i	-1.9	i	-9.5*	x	x	x	x	i	i	TRPC4 spec 2=i;TRPC4 spec=-19%*;HEK293 MPD ctr 2-1=i;HEK293 MPD ctr-1=-296%*
CN(Cc1ccccc1)C1CCCN(C(=O)c2ccc(Cl)s2)C1 (stereo not drawn)	i	i	i	-0.14	i	i	x	x	x	x	x	x
CC1CCCN(c2nc(-c3cccnc3)nc3scc(-c4ccccc4)c23)C1 (stereo not drawn)	i	i	i	-0.22	i	i	x	x	x	x	x	x
COC(=O)C1=NN(C(=O)c2cccc(Br)c2)C(O)(c2ccc(Cl)cc2)C1 (stereo not drawn)	i	100*	30*	-0.85	i	i	457%*	i	94%*	i	x	326%*
CC1CCCN(C(=O)c2ccc(-c3ccccc3Cl)o2)C1 (stereo not drawn)	i	i	i	-0.32	i	-5.1*	i	i	15%*	i	i	x
O=C(Nc1ccc(Cl)cc1)c1ccc(-n2cncn2)c([N+](=O)[O-])c1	i	i	i	0.06	i	-5.5*	-106%*	i	i	56%*	i	i
Cc1ccc(-c2csc(=Nc3cccnc3)n2CCCN2CCCC2=O)cc1C	i	i	i	-1.7	i	i	x	x	x	x	x	x
CCCCS(=O)(=O)Nc1ccc(C)cn1	i	i	i	-0.89	i	i	x	x	x	x	x	x
CCOc1c2ccoc2nc2c(OC)c(OC)ccc12	i	i	i	1.4	i	-5.4*	i	i	i	i	i	x
CCN(CCN(C)C)C(=O)c1ccc2c(c1NCCO)C(=O)c1ccccc1C2=O	i	i	i	0.02	i	-5.9*	-168%*	i	-34%*	49%*	45%*	i
CN(C)c1cc[n+](CC(=O)Nc2ccc(Oc3ccccc3)cc2)cc1	i	i	i	3.4	i	-6.3*	i	i	-10%*	i	i	i
O=C1NC(Cc2c[nH]c3ccccc23)C(=O)N1Cc1ccc(CN2C(=O)NC(Cc3c[nH]c4ccccc34)C2=O)cc1 (stereo not drawn)	i	i	i	2.4	i	-5.3*	i	i	i	i	i	i
CC1CCCCN1C(=O)c1cc2ccccc2cc1O (stereo not drawn)	i	i	i	-1.4	i	i	x	x	x	x	x	x
CCc1ccc(OCC2NCCc3cc(OC)c(OC)cc32)cc1 (stereo not drawn)	i	i	i	0.03	i	-5.8*	i	i	i	46%*	i	i
CN(C)CCNc1cc(-c2ccncc2)nc2ccccc12	15*	i	i	1.6	i	-11*	-328%*	90%*	-81%*	78%*	75%*	i

High-throughput results deposited in PubChem BioAssay by Johns Hopkins Ion Channel Center.
